Laboratory results as given in ChEMBL document CHEMBL1641401, “Synthesis of antimitotic polyalkoxyphenyl derivatives of combretastatin using plant allylpolyalkoxybenzenes” (2010).
Activity calls are given as the source filed them.

Key:
Paracentrotus lividus [1] = test: Antimitotic activity against Paracentrotus lividus embryo assessed as cleavage arrest after 2.5 to 6 hrs post fertilization by sea urchin embryo assay; type: functional
Procedure, shortened: (§1)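 Fertilized sea urchin eggs, cultured at room temperature in filtered seawater with paddle agitation (60 rpm), exposed 10-25 min post-fertilization (45-60 min before first cleavage) to 2-fold decreasing concentrations as a monolayer, up to 2000 embryos/mL. Stocks: 5 mM in 95% EtOH, or 5-20 mM in DMSO then 10-fold diluted in 95% EtOH. Cleavage scored microscopically 2.5-6 h post-fertilization. EC = threshold concentration causing cleavage alteration with death before hatching or full arrest.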

Paracentrotus lividus [2] = test: Antimitotic activity against Paracentrotus lividus embryo assessed as cleavage alteration after 2.5 to 6 hrs post fertilization by sea urchin embryo assay; type: functional; procedure, shortened: as §1
Paracentrotus lividus [3] = test: Antimitotic activity against Paracentrotus lividus embryo assessed as embryo spinning after 0.5 to 20 hrs post dose by sea urchin embryo assay; type: functional
Procedure, shortened: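 Free-swimming blastulae from the same culture treated just after hatching (9-12 h post-fertilization) in filtered seawater at room temperature. Final DMSO at most 0.05%, EtOH at most 1%. Tubulin destabilization scored microscopically as loss of forward movement, settling to the vessel bottom and rapid spinning about the animal-vegetal axis.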

Paracentrotus lividus [4] = test: Antimitotic activity against Paracentrotus lividus embryo assessed as cleavage alteration up to 5 uM after 2.5 to 6 hrs post fertilization by sea urchin embryo assay; type: functional, organism-based
Procedure, shortened: (§2)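 Fertilized sea urchin eggs, treated 10-25 min after fertilization (45-60 min before first cleavage), exposed to 2-fold decreasing concentrations; monolayer in filtered seawater at room temperature, up to 2000 embryos/mL. Compounds from EtOH or DMSO stocks diluted in 95% EtOH; final DMSO ≤0.05%, EtOH ≤1%. Cleavage scored microscopically 2.5-6 h post-fertilization; EC = threshold concentration causing cleavage alteration with death before hatching or full mitotic arrest.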

Paracentrotus lividus [5] = test: Antimitotic activity against Paracentrotus lividus embryo assessed as cleavage alteration up to 80 to 100 uM after 2.5 to 6 hrs post fertilization by sea urchin embryo assay; type: functional, organism-based; procedure, shortened: as §2

SMILES	EC (Paracentrotus lividus [1]) [µM]	EC (Paracentrotus lividus [2]) [µM]	EC (Paracentrotus lividus [3]) [µM]	Activity (Paracentrotus lividus [4])	Activity (Paracentrotus lividus [5])
COc1ccc(/C=C/c2cc3c(cc2OC)OCCO3)cc1O	2	0.1	>5	–	–
COc1ccc(/C=C\c2cc(OC)c(OC)c(OC)c2)cc1OP(=O)([O-])[O-].[Na+].[Na+] [FOSBRETABULIN DISODIUM]	0.01	0.005	1	–	–
COc1cc(-c2nnc(-c3cc(OC)c4c(c3)OCO4)o2)cc(OC)c1OC	2	0.5	>5	–	–
COc1ccc(-c2nc(-c3cc(OC)c4c(c3OC)OCO4)no2)cc1O	>4	>4	>4	–	–
COc1ccc(-c2nnc(-c3ccc(OC)c(OC)c3)o2)cc1OC	10	0.5	5	–	–
C/C=C/c1cc(OC)c2c(c1OC)OCO2 [ISOAPIOL]	8	2	>10	–	–
C/C=C/c1cc2c(c(OC)c1OC)OCO2 [ISODILLAPIOL]	80	20	>100	–	–
COc1ccc(-c2nnc(-c3cccc(F)c3)o2)cc1OC	>4	1	>5	–	–
COc1ccc(-c2nnc(-c3cc(OC)c(OC)c(OC)c3)o2)cc1O	>4	>4	>4	–	–
COc1cc(/C=C/c2cc(OC)c3c(c2OC)OCO3)ccc1O	>4	>4	>5	–	–
COc1ccc(/C=C/c2cc(OC)c(OC)c(OC)c2OC)cc1O	1	0.1	5	–	–
COc1ccc(/C=C/c2ccc3c(c2)OCCO3)cc1O	1	0.1	2	–	–
C/C=C/c1cc(OC)c(OC)c(OC)c1OC	–	–	–	inactive	–
COc1ccc(/C=C/c2cc3c(c(OC)c2OC)OCO3)cc1O	4	0.1	5	–	–
COc1ccc(/C=C\c2cc(OC)c3c(c2)OCO3)cc1O [Combretastatin A-2]	0.01	0.002	0.05	–	–
COc1ccc(-c2nnc(-c3cc(OC)c4c(c3)OCO4)[nH]2)cc1O	>4	2	>5	–	–
COc1ccc(/C=C\c2cc(OC)c3c(c2OC)OCO3)cc1O	0.1	0.02	1	–	–
C/C=C/c1cc(OC)c2c(c1)OCO2 [ISOMYRISTICIN]	>5	>5	>5	–	–
COc1ccc(-c2nc(Cc3cc(OC)c4c(c3OC)OCO4)no2)cc1O	>4	4	>5	–	–
C=CCc1cc(OC)c2c(c1OC)OCO2	–	–	–	–	inactive
COc1ccc(/C=C/c2cc(OC)c3c(c2OC)OCO3)cc1O	4	0.5	5	–	–

SMILES	EC (Paracentrotus lividus [1]) [µM]	EC (Paracentrotus lividus [2]) [µM]	EC (Paracentrotus lividus [3]) [µM]	Activity (Paracentrotus lividus [4])	Activity (Paracentrotus lividus [5])
COc1ccc(/C=C/c2cc(OC)c3c(c2)OCCO3)cc1O	0.1	0.02	2	–	–
COc1ccc(/C=C\c2cc(OC)c3c(c2)OCCO3)cc1O	0.01	0.002	0.05	–	–
COc1ccc(/C=C\c2cc(OC)c(OC)c(OC)c2)cc1O [COMBRETASTATIN A4]	0.01	0.002	0.05	–	–
COc1ccc(-c2nnc(-c3cc(OC)c(OC)c(OC)c3)[nH]2)cc1O	>4	4	>4	–	–
COc1ccc(/C=C\c2cc3c(cc2OC)OCCO3)cc1O	0.2	0.02	1	–	–
COc1ccc(-c2nc(-c3cc(OC)c4c(c3)OCO4)no2)cc1O	>4	4	>4	–	–
COc1ccc(/C=C/c2cc(OC)c3c(c2)OCO3)cc1O	0.1	0.02	1	–	–
COc1ccc(/C=C\c2cc(OC)c(OC)c(OC)c2OC)cc1O	0.1	0.02	1	–	–
COc1ccc(/C=C\c2cc3c(c(OC)c2OC)OCO3)cc1O	0.2	0.01	0.5	–	–
C=CCc1cc(OC)c2c(c1)OCO2	–	–	–	–	inactive
COc1ccc(/C=C(/C(=O)O)c2cc(OC)c(OC)c(OC)c2)cc1O	>11.2	>11.2	>11.2	–	–
COc1ccc(-c2nc(-c3c(Cl)c(OC)c4c(c3OC)OCO4)no2)cc1O	>4	>4	–	–	–
COc1cc(-c2noc(-c3ccc4c(c3)OCO4)n2)cc(OC)c1OC	>4	>4	>4	–	–
COc1cccc(-c2nnc(-c3ccc(OC)c(OC)c3)o2)c1	4	0.05	2	–	–
COc1ccc(-c2nc(-c3cc4c(c(OC)c3OC)OCO4)no2)cc1O	>4	>4	>4	–	–
COc1ccc(-c2nnc(-c3cc(OC)c4c(c3OC)OCO4)[nH]2)cc1O	>4	>4	>4	–	–
C=CCc1cc2c(c(OC)c1OC)OCO2	–	–	–	–	inactive
COc1ccc(-c2nnc(-c3cc4c(c(OC)c3OC)OCO4)[nH]2)cc1O	>4	4	>4	–	–
COc1ccc(-c2nnc(-c3cc(OC)c4c(c3)OCO4)o2)cc1O	2	0.5	>5	–	–
COc1ccc(/C=C\c2ccc3c(c2)OCCO3)cc1O	0.5	0.02	1	–	–
